In ChEMBL document CHEMBL1124102, “Synthesis and biodistribution of 99mTc-labeled piperidinyl bis(aminoethanethiol) complexes: potential brain perfusion imaging agents for single photon emission computed tomography” (J Med Chem, 1988):

Tests used:
[1] = test system: Rattus norvegicus; experiment: Brain Uptake of compound was measured after 2 min of administration; assay type: functional, organism-based
In short: (§1)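 Tc-99m complex injected into rats, three per time point. At set times, 1 mL blood was drawn by cardiac puncture and the animal was killed by cardiectomy. Organs were excised, weighed and gamma-counted. Percent dose per organ came from comparing tissue counts with dilutions of the injected dose, reported as the mean with the range across the three rats.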

[2] = Ratio of brain dose per gram to the blood dose per gram measured at 15 min; assay type: functional, tissue-based
In short: (§2)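 Rats (three per time point) were given the Tc-99m complex, then sampled by cardiac puncture, killed, and had organs excised and gamma-counted against injected-dose dilutions. Percent dose/organ was converted to percent dose/gram using mean organ weights (brain 1.65 g; blood 18 g). The ratio is (brain dose/gram)/(blood dose/gram).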

[3] = Ratio of brain dose per gram to the blood dose per gram measured at 2 min; assay type: functional, tissue-based; in short: as §2
[4] = test system: Rattus norvegicus; experiment: Brain Uptake of compound was measured after 15 min of administration; assay type: functional, organism-based; in short: as §1

Substance | Uptake value [1] | Ratio [2] | Ratio [3] | Uptake value [4]
Tc-labeled 3,3,10,10-tetramethyl-6-(2-methylhexahydro-1-pyridinylmethyl)-1-acetone2,11-dithia-5-azonia-8-azatricyclo[6.3.0.01,5]undecane | 0.61 | 1.84 | 1.06 | 0.35
Tc-labeled 3,3,10,10-tetramethyl-6-(2,6-dimethylhexahydro-1-pyridinylmethyl)-1-acetone2,11-dithia-5-azonia-8-azatricyclo[6.3.0.01,5]undecane (isomer) | 1.19 | 2.07 | 1.98 | 0.54
Tc-labeled 3,3,10,10-tetramethyl-6-(2-methylhexahydro-1-pyridinylmethyl)-1-acetone2,11-dithia-5-azonia-8-azatricyclo[6.3.0.01,5]undecane (isomer) | 1.8 | 3.84 | 4.96 | 0.54
